Measured values as given in ChEMBL document CHEMBL3603756, “Synthesis and apoptotic activity of new pyrazole derivatives in cancer cell lines” (2015).
Active and inactive are the calls of the source. The rule behind the calls is not given here.

Experiments:
[1] = system: HCT-8; assay: Induction of apoptosis in human HCT8 cells assessed necrosis level at 50 ug/ml incubated for 24 hrs by annexin V-FITC and propidium iodide staining based flow cytometry (reference value: 1.12%); assay type: functional
[2] = Cytotoxicity against human Hep2 cells assessed as cell viability at 25 ug/ml incubated for 24 hrs by MTS assay; assay type: functional; settings: HEp-2, 24 h, read-out: Activity
Method in brief: (§1)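 Cells were held at 37 °C, 5% CO2 in humid air. HEp-2 (5 x 10³/well) and HCT-8 (7 x 10³/well) grew in DMEM + 10% heat-inactivated FBS and got compound (binary dilutions) 24 h after seeding. THP-1 (5 x 10³ cells, RPMI-1640 + 10% FBS) were added directly to the dilutions. Exposure lasted 24 h. MTS (CellTiter 96 AQueous One) read-out was absorbance at 490 nm.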

[3] = system: HCT-8; assay: Induction of apoptosis in human HCT8 cells assessed late apoptosis level at 50 ug/ml incubated for 24 hrs by annexin V-FITC and propidium iodide staining based flow cytometry (reference value: 4.8%); assay type: functional
[4] = Reduction in PRKAA1 gene expression in human Hep2 cells at 50 ug/ml incubated for 24 hrs by real-time PCR method; assay type: functional, cell-based; settings: HEp-2
Method in brief: (§2)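 HEp-2 cells were treated 24 h at 10 or 50 µg/mL. Total RNA was extracted with Trizol, and 2 µg was reverse-transcribed. 50 ng cDNA went into TaqMan real-time PCR with beta-actin as endogenous control. Relative expression was calculated by the ∆∆CT method. Each experiment was run three times.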

[5] = system: HEp-2; assay: Induction of cell cycle arrest in human Hep2 cells assessed accumulation at S phase at 10 ug/ml incubated for 24 hrs by propidium iodide staining based flow cytometry (reference value: 21.06%); assay type: functional
[6] = system: HEp-2; assay: Induction of cell cycle arrest in human Hep2 cells assessed accumulation at S phase at 50 ug/ml incubated for 24 hrs by propidium iodide staining based flow cytometry (reference value: 21.06%); assay type: functional
[7] = system: HEp-2; assay: Increase in cyclin B gene expression in human Hep2 cells at 50 ug/ml incubated for 24 hrs by real-time PCR method; assay type: functional, cell-based; method in brief: as §2
[8] = Cytotoxicity against human HCT8 cells assessed as cell viability at 50 ug/ml incubated for 24 hrs by MTS assay; assay type: functional; settings: HCT-8, 24 h, read-out: Activity; method in brief: as §1
[9] = system: HCT-8; assay: Induction of apoptosis in human HCT8 cells assessed viable cells level at 50 ug/ml incubated for 24 hrs by annexin V-FITC and propidium iodide staining based flow cytometry (reference value: 93.3%); assay type: functional
[10] = Cytotoxicity against human HCT8 cells assessed as cell viability at 25 ug/ml incubated for 24 hrs by MTS assay; assay type: functional; settings: HCT-8, 24 h, read-out: Activity; method in brief: as §1
[11] = system: THP-1; assay: Cytotoxicity against human THP1 cells assessed as cell viability at 12.5 ug/ml incubated for 24 hrs by MTS assay; assay type: functional; settings: THP-1, 24 h, read-out: Activity; method in brief: as §1
[12] = system: THP-1; assay: Cytotoxicity against human THP1 cells assessed as cell viability at 25 ug/ml incubated for 24 hrs by MTS assay; assay type: functional; settings: THP-1, 24 h, read-out: Activity; method in brief: as §1
[13] = system: HEp-2; assay: Induction of cell cycle arrest in human Hep2 cells assessed accumulation at G2/M phase incubated for 24 hrs by propidium iodide staining based flow cytometry; assay type: functional
[14] = system: HEp-2; assay: Induction of cell cycle arrest in human Hep2 cells assessed accumulation at G2/M phase at 10 ug/ml incubated for 24 hrs by propidium iodide staining based flow cytometry (reference value: 7.82%); assay type: functional
[15] = Reduction in PRKAA2 gene expression in human Hep2 cells at 50 ug/ml incubated for 24 hrs by real-time PCR method; assay type: functional, cell-based; settings: HEp-2; method in brief: as §2
[16] = Cytotoxicity against human Hep2 cells assessed as cell viability at 12.5 ug/ml incubated for 24 hrs by MTS assay; assay type: functional; settings: HEp-2, 24 h, read-out: Activity; method in brief: as §1
[17] = system: HEp-2; assay: Induction of cell cycle arrest in human Hep2 cells assessed accumulation at G0/G1 phase at 10 ug/ml incubated for 24 hrs by propidium iodide staining based flow cytometry (reference value: 74.51%); assay type: functional
[18] = Cytotoxicity against human Hep2 cells assessed as cell viability at 50 ug/ml incubated for 24 hrs by MTS assay; assay type: functional; settings: HEp-2, 24 h, read-out: Activity; method in brief: as §1
[19] = system: HEp-2; assay: Increase in cyclin B gene expression in human Hep2 cells at 10 ug/ml incubated for 24 hrs by real-time PCR method; assay type: functional, cell-based; method in brief: as §2
[20] = system: HEp-2; assay: Induction of cell cycle arrest in human Hep2 cells assessed accumulation at G0/G1 phase at 50 ug/ml incubated for 24 hrs by propidium iodide staining based flow cytometry (reference value: 74.51%); assay type: functional
[21] = system: HEp-2; assay: Induction of cell cycle arrest in human Hep2 cells assessed accumulation at G2/M phase at 50 ug/ml incubated for 24 hrs by propidium iodide staining based flow cytometry (reference value: 7.82%); assay type: functional
[22] = Cytotoxicity against human HCT8 cells assessed as cell viability at 12.5 ug/ml incubated for 24 hrs by MTS assay; assay type: functional; settings: HCT-8, 24 h, read-out: Activity; method in brief: as §1
[23] = Reduction in PRKAA1 gene expression in human Hep2 cells at 10 ug/ml incubated for 24 hrs by real-time PCR method; assay type: functional, cell-based; settings: HEp-2; method in brief: as §2
[24] = Reduction in PRKAA2 gene expression in human Hep2 cells at 10 ug/ml incubated for 24 hrs by real-time PCR method; assay type: functional, cell-based; settings: HEp-2; method in brief: as §2
[25] = system: THP-1; assay: Cytotoxicity against human THP1 cells assessed as cell viability at 50 ug/ml incubated for 24 hrs by MTS assay; assay type: functional; settings: THP-1, 24 h, read-out: Activity; method in brief: as §1
[26] = system: HCT-8; assay: Induction of apoptosis in human HCT8 cells assessed early apoptosis level at 50 ug/ml incubated for 24 hrs by annexin V-FITC and propidium iodide staining based flow cytometry (reference value: 0.75%); assay type: functional
[27] = system: HEp-2; assay: Reduction in survivin protein levels in human Hep2 cells at 50 ug/ml incubated for 24 hrs by protein array method; assay type: functional, cell-based
[28] = system: HEp-2; assay: Reduction in c-IAP1 levels in human Hep2 cells at 50 ug/ml incubated for 24 hrs by protein array method; assay type: functional, cell-based
[29] = system: HEp-2; assay: Increase in Fas/TNFRSF6 protein expression in human Hep2 cells at 50 ug/ml incubated for 24 hrs by protein array method; assay type: functional, cell-based
[30] = system: HEp-2; assay: Reduction in HSP27 protein levels in human Hep2 cells at 50 ug/ml incubated for 24 hrs by protein array method; assay type: functional, cell-based
[31] = system: HEp-2; assay: Increase in FADD protein expression in human Hep2 cells at 50 ug/ml incubated for 24 hrs by protein array method; assay type: functional, cell-based
[32] = system: HEp-2; assay: Reduction in XIAP levels in human Hep2 cells at 50 ug/ml incubated for 24 hrs by protein array method; assay type: functional, cell-based
[33] = system: HEp-2; assay: Reduction in pro-caspase-3 levels in human Hep2 cells at 50 ug/ml incubated for 24 hrs by protein array method; assay type: functional, cell-based
[34] = system: HEp-2; assay: Reduction in c-IAP2 levels in human Hep2 cells at 50 ug/ml incubated for 24 hrs by protein array method; assay type: functional, cell-based
[35] = system: HEp-2; assay: Increase in TRAIL-R2 protein expression in human Hep2 cells at 50 ug/ml incubated for 24 hrs by protein array method; assay type: functional, cell-based
[36] = system: HEp-2; assay: Induction of apoptosis in human Hep2 cells assessed as increase in p53 S15/S46/S392 phosphorylation level at 50 ug/ml incubated for 24 hrs by protein array method; assay type: functional, cell-based
[37] = system: HEp-2; assay: Increase in TRAIL-R1 protein expression in human Hep2 cells at 50 ug/ml incubated for 24 hrs by protein array method; assay type: functional, cell-based
[38] = system: HEp-2; assay: Reduction in livin protein levels in human Hep2 cells at 50 ug/ml incubated for 24 hrs by protein array method; assay type: functional, cell-based
[39] = system: HEp-2; assay: Reduction in HSP70 protein levels in human Hep2 cells at 50 ug/ml incubated for 24 hrs by protein array method; assay type: functional, cell-based
[40] = system: HEp-2; assay: Increase in caspase-8 levels in human Hep2 cells at 50 ug/ml incubated for 24 hrs by protein array method; assay type: functional, cell-based
[41] = system: HEp-2; assay: Increase in cleaved-caspase-3 levels in human Hep2 cells at 50 ug/ml incubated for 24 hrs by protein array method; assay type: functional, cell-based
[42] = system: HEp-2; assay: Increase in PRKAA1 gene expression in human Hep2 cells at 50 ug/ml incubated for 24 hrs by real-time PCR method; assay type: functional, cell-based; method in brief: as §2
[43] = system: HEp-2; assay: Increase in PRKAA2 gene expression in human Hep2 cells at 50 ug/ml incubated for 24 hrs by real-time PCR method; assay type: functional, cell-based; method in brief: as §2

Cn1cc(C(=O)NC(=S)Nc2ccccc2Br)cn1
Activity [1]: 1.87% | viability at 25 µg/mL [2]: 100% | Activity [3]: 5.41% | Activity [4]: inactive | Activity [5]: 19.09% | Activity [6]: 21.87% | Activity [7]: Active | viability at 50 µg/mL [8]: 91.5% | Activity [9]: 91.5% | viability at 25 µg/mL [10]: 100% | viability at 12.5 µg/mL [11]: 98% | viability at 25 µg/mL [12]: 59.4% | Activity [13]: Dose-dependent effect | Activity [14]: 10.28% | Activity [15]: inactive | viability at 12.5 µg/mL [16]: 100% | Activity [17]: 74.41% | viability at 50 µg/mL [18]: 80% | Activity [19]: Active | Activity [20]: 70.17% | Activity [21]: 15.93% | viability at 12.5 µg/mL [22]: 100% | Activity [23]: inactive | Activity [24]: inactive | viability at 50 µg/mL [25]: 31.9% | Activity [26]: 1.23%

Cn1cc(C(=O)/N=C2\SCC(C)(O)N2c2ccc(I)cc2)cn1 (stereo unspecified)
Activity [1]: 1.44% | viability at 25 µg/mL [2]: 100% | Activity [27]: Active | Activity [3]: 3.37% | Activity [4]: Active | Activity [28]: Active | Activity [29]: Active | Activity [5]: 17.85% | Activity [30]: Active | Activity [6]: 27.01% | Activity [31]: Active | Activity [32]: Active | Activity [33]: Active | viability at 50 µg/mL [8]: 90.2% | Activity [34]: Active | Activity [9]: 90.2% | viability at 25 µg/mL [10]: 100% | viability at 12.5 µg/mL [11]: 97% | Activity [35]: Active | viability at 25 µg/mL [12]: 84.1% | Activity [13]: Dose-dependent effect | Activity [14]: 14.92% | Activity [36]: Active | Activity [15]: Active | viability at 12.5 µg/mL [16]: 100% | Activity [37]: Active | Activity [17]: 74.73% | viability at 50 µg/mL [18]: 89% | Activity [38]: Active | Activity [39]: Active | Activity [20]: 43.62% | Activity [40]: Active | Activity [21]: 33.4% | viability at 12.5 µg/mL [22]: 100% | Activity [23]: Active | Activity [41]: Active | Activity [24]: Active | viability at 50 µg/mL [25]: 38.4% | Activity [26]: 4.96%

Cn1cc(C(=O)NC(=S)Nc2cccc(Br)c2)cn1
Activity [1]: 7.58% | viability at 25 µg/mL [2]: 82% | Activity [27]: Active | Activity [3]: 7.11% | Activity [28]: Active | Activity [29]: Active | Activity [5]: 20.85% | Activity [30]: Active | Activity [6]: 34.7% | Activity [7]: Active | Activity [31]: Active | Activity [32]: Active | Activity [33]: Active | viability at 50 µg/mL [8]: 78.2% | Activity [34]: Active | Activity [9]: 78.2% | viability at 25 µg/mL [10]: 89.8% | viability at 12.5 µg/mL [11]: 77% | Activity [35]: Active | viability at 25 µg/mL [12]: 55.8% | Activity [13]: Dose-dependent effect | Activity [14]: 18.43% | Activity [36]: Active | Activity [42]: Active | viability at 12.5 µg/mL [16]: 100% | Activity [37]: Active | Activity [17]: 66.12% | viability at 50 µg/mL [18]: 70% | Activity [19]: Active | Activity [38]: Active | Activity [39]: Active | Activity [20]: 15.4% | Activity [40]: Active | Activity [21]: 52.33% | viability at 12.5 µg/mL [22]: 94% | Activity [23]: Active | Activity [41]: Active | Activity [24]: Active | viability at 50 µg/mL [25]: 32% | Activity [43]: Active | Activity [26]: 7.07%
